ChEMBL document CHEMBL5674875, “RUNX2 expression in thyroid and breast cancer requires the cooperation of three non-redundant enhancers under the control of BRD4 and c-JUN” (Nucleic Acids Res, 2017)
Activity calls are given as the source filed them. The rule behind the calls is not given here.

Key:
TPC1 [1] = assay: Anti-proliferative activity against human TPC1 cells assessed as reduction in cell proliferation incubated for 72 hrs; format: functional, cell-based; conditions: TPC1, 72 h
Outline: (§1)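 Cells grown in DMEM with 10% fetal bovine serum at 37°C/5% CO2, then exposed to a series of compound concentrations or DMSO mock. Proliferation curves were recorded for each line.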

BCPAP [2] = assay: Anti-proliferative activity against human BCPAP cells assessed as reduction in cell proliferation incubated for 72 hrs; format: functional, cell-based; outline: as §1
MDA-MB-231 [3] = assay: Anti-proliferative activity against human MDA-MB-231 cells assessed as reduction in cell proliferation incubated for 72 hrs; format: functional, cell-based; conditions: MDA-MB-231, 72 h; outline: as §1
MCF7 [4] = assay: Anti-proliferative activity against human MCF7 cells assessed as reduction in cell proliferation incubated for 72 hrs; format: functional, cell-based; conditions: MCF7, 72 h; outline: as §1
TPC1 [5] = assay: Inhibition of c-MYC expression in human TPC1 cells at 0.25 to 1 uM after 6 to 24 hrs by qRT-PCR analysis; format: functional, cell-based; conditions: dose 0.25-1 µM, time 6-24 hrs
Outline: (§2)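 Cells in DMEM/10% FBS were treated with the indicated compound concentrations or DMSO mock. Total RNA was purified and reverse-transcribed, and transcript levels were measured by EvaGreen-based qRT-PCR.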

BCPAP [6] = assay: Inhibition of c-MYC expression in human BCPAP cells at 0.25 to 1 uM after 6 to 24 hrs by qRT-PCR analysis; format: functional, cell-based; conditions: dose 0.25-1 µM, time 6-24 hrs; outline: as §2
MDA-MB-231 [7] = assay: Inhibition of c-MYC expression in human MDA-MB-231 cells at 0.25 to 1 uM after 6 to 24 hrs by qRT-PCR analysis; format: functional, cell-based; conditions: dose 0.25-1 µM, time 6-24 hrs; outline: as §2
MCF7 [8] = assay: Inhibition of c-MYC expression in human MCF7 cells at 0.25 to 1 uM after 6 to 24 hrs by qRT-PCR analysis; format: functional, cell-based; conditions: dose 0.25-1 µM, time 6-24 hrs; outline: as §2
[9] = biological target: Mediator of RNA polymerase II transcription subunit 1 (Homo sapiens) (UniProt Q15648); assay: Inhibition of MED1 in human TPC1 cells assessed as reduction of […] binding to all active RUNX2 regulatory elements (ENH11,ENH13) at 1 uM by ChIP analysis; format: cell-based
Sequence of Mediator of RNA polymerase II transcription subunit 1 (Homo sapiens) (Q15648 whole entry): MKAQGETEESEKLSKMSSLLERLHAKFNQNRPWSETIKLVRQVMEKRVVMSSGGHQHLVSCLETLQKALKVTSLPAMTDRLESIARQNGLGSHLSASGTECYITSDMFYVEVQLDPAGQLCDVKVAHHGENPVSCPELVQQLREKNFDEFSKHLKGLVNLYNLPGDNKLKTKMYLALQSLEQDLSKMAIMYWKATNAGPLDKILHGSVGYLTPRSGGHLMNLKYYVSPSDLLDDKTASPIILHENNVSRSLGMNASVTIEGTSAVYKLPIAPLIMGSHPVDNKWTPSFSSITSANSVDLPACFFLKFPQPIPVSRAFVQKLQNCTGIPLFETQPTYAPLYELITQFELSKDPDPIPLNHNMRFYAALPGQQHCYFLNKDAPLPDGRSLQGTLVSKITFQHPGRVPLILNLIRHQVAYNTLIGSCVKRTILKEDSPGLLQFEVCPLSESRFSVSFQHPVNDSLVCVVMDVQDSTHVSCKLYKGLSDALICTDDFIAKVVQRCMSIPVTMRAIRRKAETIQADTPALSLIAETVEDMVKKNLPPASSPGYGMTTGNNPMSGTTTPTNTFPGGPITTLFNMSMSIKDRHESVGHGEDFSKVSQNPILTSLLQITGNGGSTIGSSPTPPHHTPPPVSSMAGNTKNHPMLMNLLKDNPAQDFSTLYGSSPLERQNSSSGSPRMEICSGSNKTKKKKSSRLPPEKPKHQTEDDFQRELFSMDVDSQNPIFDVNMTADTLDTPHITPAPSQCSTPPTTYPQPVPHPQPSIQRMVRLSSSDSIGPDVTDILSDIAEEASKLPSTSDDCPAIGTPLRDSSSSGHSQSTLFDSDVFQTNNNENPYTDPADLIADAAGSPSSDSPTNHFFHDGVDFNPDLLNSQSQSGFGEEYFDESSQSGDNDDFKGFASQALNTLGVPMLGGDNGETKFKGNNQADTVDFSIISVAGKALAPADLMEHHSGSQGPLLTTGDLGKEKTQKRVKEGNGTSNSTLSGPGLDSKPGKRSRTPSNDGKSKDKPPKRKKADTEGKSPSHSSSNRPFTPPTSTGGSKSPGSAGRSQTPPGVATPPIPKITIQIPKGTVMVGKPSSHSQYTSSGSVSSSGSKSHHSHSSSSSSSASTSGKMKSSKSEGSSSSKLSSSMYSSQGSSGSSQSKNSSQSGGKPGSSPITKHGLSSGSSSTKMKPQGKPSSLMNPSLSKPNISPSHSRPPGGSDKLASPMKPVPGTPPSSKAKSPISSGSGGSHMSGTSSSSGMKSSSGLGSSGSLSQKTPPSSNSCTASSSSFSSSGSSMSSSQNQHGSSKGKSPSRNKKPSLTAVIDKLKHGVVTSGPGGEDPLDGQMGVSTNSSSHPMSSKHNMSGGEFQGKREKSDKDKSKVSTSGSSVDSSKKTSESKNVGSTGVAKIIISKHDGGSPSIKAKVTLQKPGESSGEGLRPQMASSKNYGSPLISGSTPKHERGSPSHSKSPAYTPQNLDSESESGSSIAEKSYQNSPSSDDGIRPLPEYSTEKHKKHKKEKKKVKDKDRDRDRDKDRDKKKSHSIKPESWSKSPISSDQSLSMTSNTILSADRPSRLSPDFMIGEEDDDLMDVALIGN
Outline: (§3)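 Cells were treated with 1 μM compound or DMSO mock, 24 h unless otherwise specified. ChIP used anti-MED1 antibody at the RUNX2 P2 promoter and active enhancer regions. An unrelated region upstream of P2 served as negative control. Enrichment is expressed as percentage of input.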

[10] = biological target: Mediator of RNA polymerase II transcription subunit 1 (Homo sapiens) (UniProt Q15648); assay: Inhibition of MED1 in human MDA-MB-231 cells assessed as reduction of […] binding to all active RUNX2 regulatory elements (ENH11,ENH13) at 1 uM by ChIP analysis; format: cell-based; outline: as §3
[11] = biological target: Mediator of RNA polymerase II transcription subunit 1 (Homo sapiens) (UniProt Q15648); assay: Inhibition of MED1 in human BCPAP cells assessed as reduction of […] binding to all active RUNX2 regulatory elements (ENH11) at 1 uM by ChIP analysis; format: cell-based; outline: as §3
[12] = biological target: Mediator of RNA polymerase II transcription subunit 1 (Homo sapiens) (UniProt Q15648); assay: Partial inhibition of MED1 in human MCF7 cells assessed as partial reduction of […] binding to all active RUNX2 regulatory elements (ENH3,ENH13) at 1 uM by ChIP analysis; format: cell-based; outline: as §3

`Cc1sc2c(c1C)C(c1ccc(Cl)cc1)=N[C@@H](CC(=O)OC(C)(C)C)c1nnc(C)n1-2` gave an IC50 (TPC1 [1]) of 462 nM, an IC50 (BCPAP [2]) of 254 nM and an IC50 (MDA-MB-231 [3]) of 507 nM. The IC50 (MCF7 [4]) was 12000 nM, the inhibition (TPC1 [5]) was “inactive” and the inhibition (BCPAP [6]) was “inactive”. The inhibition (MDA-MB-231 [7]) was “inactive”, the inhibition (MCF7 [8]) was “inactive” and the inhibition [9] was “Active”. The inhibition [10] was “Active”, the inhibition [11] was “Active” and the inhibition [12] was “Active”.
